The record followed here is ChEMBL document CHEMBL4354819, “Discovery of Novel Small Molecule Dual Inhibitors Targeting Toll-Like Receptors 7 and 8” (J Med Chem, 2019).

The target in assay [1] is Toll-like receptor 4 (Homo sapiens) (UniProt O00206). Description: Inhibition of human TLR4 expressed in HEK293 cells assessed as reduction in LPS-induced NFkappaB production at 1.5 to 5 uM incubated for 16 hrs by quanti-blue SEAP assay. It is filed as cell-based. The method in brief:
(§1)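 Selectivity panel in stably transfected HEK 293-Blue cells, each overexpressing one human TLR with an inducible SEAP reporter. Agonists: Pam3CSK4 (TLR1/2), Pam2CSK4 (TLR2/6), poly(I:C) (TLR3), LPS (TLR4), R848 (TLR7/8), ODN 2006 (TLR9). Cells were exposed to compound for 16 h. Activity = (raw − untreated)/(ligand + solvent − untreated), with ligand + solvent set as 100%.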

Assay [2] concerns the target T1, Toll-like receptor 9 (Homo sapiens) (UniProt Q9NR96).
T1 sequence (whole entry): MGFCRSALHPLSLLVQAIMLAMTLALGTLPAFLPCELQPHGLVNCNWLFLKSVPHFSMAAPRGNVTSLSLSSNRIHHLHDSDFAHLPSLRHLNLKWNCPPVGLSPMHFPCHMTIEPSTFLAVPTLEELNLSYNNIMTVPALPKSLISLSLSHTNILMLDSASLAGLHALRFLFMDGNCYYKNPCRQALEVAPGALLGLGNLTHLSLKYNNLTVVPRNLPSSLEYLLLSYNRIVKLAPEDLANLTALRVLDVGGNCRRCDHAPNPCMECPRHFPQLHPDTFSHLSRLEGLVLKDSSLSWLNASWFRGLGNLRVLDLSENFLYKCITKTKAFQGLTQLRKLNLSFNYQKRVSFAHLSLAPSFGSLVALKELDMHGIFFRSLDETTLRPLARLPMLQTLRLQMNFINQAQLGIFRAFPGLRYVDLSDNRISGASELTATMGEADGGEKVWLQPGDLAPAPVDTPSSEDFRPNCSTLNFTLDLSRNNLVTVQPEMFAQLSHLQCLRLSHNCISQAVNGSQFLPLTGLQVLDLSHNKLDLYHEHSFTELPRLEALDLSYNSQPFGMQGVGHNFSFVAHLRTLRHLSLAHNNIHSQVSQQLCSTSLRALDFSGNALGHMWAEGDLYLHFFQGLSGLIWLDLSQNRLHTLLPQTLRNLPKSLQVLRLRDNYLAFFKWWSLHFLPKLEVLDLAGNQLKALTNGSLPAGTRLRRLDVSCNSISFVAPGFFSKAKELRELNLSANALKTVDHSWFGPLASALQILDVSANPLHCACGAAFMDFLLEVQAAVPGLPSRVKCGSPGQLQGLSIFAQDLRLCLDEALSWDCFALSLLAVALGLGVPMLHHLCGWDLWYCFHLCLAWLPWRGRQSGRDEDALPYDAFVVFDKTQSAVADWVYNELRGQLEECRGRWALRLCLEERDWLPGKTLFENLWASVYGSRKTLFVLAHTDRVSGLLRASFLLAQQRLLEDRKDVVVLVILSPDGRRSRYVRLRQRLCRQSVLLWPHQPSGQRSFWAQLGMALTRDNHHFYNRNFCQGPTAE
The assay can be described thus: Inhibition of human TLR9 expressed in HEK293 cells assessed as reduction in ODN-2006-induced NFkappaB production at 1.5 uM incubated for 16 hrs by quanti-blue SEAP assay. It is filed as cell-based. The method in brief:
as §1

The target in assay [3] is T1, Toll-like receptor 9 (Homo sapiens). The assay can be described thus: Inhibition of human TLR9 expressed in HEK293 cells assessed as reduction in ODN-2006-induced NFkappaB production at 3 to 5 uM incubated for 16 hrs by quanti-blue SEAP assay. In kind it is cell-based. The essentials:
as §1

Another assay deals with T2, Toll-like receptor 8 (Homo sapiens, UniProt Q9NR97).
T2 sequence (Q9NR97 whole entry): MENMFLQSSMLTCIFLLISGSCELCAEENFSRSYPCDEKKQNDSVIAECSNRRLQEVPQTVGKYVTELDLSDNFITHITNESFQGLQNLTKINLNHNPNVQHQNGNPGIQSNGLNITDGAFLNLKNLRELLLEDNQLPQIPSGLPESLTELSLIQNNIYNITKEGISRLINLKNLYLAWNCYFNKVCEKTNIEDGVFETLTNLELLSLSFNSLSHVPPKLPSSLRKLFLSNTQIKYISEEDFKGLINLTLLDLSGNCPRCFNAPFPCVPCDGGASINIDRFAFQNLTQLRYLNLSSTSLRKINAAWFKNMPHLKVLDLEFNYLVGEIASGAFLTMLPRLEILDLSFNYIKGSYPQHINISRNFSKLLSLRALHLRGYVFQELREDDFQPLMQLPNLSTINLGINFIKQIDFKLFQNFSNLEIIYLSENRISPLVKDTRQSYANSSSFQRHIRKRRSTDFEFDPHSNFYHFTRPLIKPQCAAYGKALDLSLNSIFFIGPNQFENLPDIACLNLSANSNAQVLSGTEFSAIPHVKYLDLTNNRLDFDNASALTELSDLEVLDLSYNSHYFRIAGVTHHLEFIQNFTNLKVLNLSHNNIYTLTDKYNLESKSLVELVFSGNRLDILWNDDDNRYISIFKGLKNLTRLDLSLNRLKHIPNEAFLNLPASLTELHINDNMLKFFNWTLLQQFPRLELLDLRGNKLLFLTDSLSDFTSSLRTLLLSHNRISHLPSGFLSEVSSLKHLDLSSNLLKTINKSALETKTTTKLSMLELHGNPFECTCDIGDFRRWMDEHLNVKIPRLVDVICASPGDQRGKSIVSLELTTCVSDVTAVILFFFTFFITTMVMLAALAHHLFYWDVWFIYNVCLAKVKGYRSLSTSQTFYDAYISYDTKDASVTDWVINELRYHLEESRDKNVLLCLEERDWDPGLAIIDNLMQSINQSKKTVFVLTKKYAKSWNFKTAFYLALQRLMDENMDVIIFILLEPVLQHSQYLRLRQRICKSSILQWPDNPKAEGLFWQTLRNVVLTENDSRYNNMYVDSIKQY
The assay can be described thus: Inhibition of human TLR8 expressed in HEK293 cells assessed as reduction in ssRNA-induced NFkappaB production incubated for 16 hrs by quanti-blue SEAP assay. In kind it is cell-based. The method in brief: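 HEK 293 hTLR8 SEAP reporter cells were stimulated with ssRNA (ssRNA-Lyo-40) and incubated with compound for 16 h. Data were normalized as (raw − untreated)/(ligand + solvent − untreated), with ligand + solvent set as 100%. Mean ± s.d., n = 3 independent experiments.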

The subject of assay [4] is THP-1. The assay can be described thus: Inhibition of IFN mediated immune response in human THP1 cells assessed as inhibition of G3-YSD-induced cGAS signalling pathway at 20 uM incubated for 16 hrs by luciferase assay. It is filed as functional, cell-based. The essentials: (§2)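 THP1-Dual monocytes carrying Lucia luciferase and SEAP reporters were stimulated with 3p-hpRNA (RIG-I agonist) or Y-form dsDNA G3-YSD (cGAS agonist), with or without compound. Secreted Lucia luciferase luminescence was measured as the type I IFN read-out. Mean ± s.d., n = 3 independent experiments.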

For assay [5], the system named is THP-1. The assay can be described thus: Inhibition of IFN mediated immune response in human THP1 cells assessed as inhibition of 3p-hpRNA-induced RIG1 signalling pathway at 5 to 20 uM incubated for 16 hrs by luciferase assay. In kind it is functional, cell-based. The essentials: as §2

Activity calls are given as the source filed them. The rule behind the calls is not given here.

Toll-like receptor 4 (Homo sapiens), sequence (O00206 whole entry): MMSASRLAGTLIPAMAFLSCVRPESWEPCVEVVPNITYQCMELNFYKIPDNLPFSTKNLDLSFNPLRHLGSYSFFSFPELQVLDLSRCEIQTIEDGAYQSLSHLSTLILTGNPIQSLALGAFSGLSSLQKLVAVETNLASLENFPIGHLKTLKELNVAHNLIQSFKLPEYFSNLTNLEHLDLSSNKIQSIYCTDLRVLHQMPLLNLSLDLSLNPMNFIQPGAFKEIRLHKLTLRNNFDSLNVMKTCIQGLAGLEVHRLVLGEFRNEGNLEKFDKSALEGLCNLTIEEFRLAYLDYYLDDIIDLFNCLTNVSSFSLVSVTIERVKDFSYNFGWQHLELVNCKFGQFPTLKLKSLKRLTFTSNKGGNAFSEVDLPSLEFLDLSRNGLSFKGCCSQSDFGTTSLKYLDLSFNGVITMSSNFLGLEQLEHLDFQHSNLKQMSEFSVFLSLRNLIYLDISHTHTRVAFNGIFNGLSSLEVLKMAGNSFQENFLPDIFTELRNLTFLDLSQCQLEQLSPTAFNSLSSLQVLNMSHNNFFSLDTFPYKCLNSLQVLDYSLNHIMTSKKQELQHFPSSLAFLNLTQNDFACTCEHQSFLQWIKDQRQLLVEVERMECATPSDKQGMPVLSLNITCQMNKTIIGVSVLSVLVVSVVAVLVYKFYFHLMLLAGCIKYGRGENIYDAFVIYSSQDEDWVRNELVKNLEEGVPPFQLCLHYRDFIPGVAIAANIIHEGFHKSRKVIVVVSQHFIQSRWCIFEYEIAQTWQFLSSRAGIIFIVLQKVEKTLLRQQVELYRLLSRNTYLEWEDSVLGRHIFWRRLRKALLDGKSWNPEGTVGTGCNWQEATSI

For the compound `O=C(Nc1ccc(Oc2cc(C(F)(F)F)cc(C(F)(F)F)c2)cc1)c1c(F)cccc1Cl`, the inhibition entry in assay [1] and in assay [2] was “inactive” throughout. For the same compound, the inhibition entry in assay [3] was “Active”.
Consider `O=[N+]([O-])c1c(I)cccc1Oc1ccc(-c2nnco2)cc1`, for which the half-maximal inhibitory concentration (IC50) at Toll-like receptor 8 turned out to be 620 nM. In addition, the inhibition entry in the assay on THP-1 [4] was “Active”.
On to `O=C(Nc1ccc(Oc2cncc(C(F)(F)F)c2)cc1)c1c(F)cccc1Cl`, for which, in the assay on THP-1 [5], the inhibition entry is “Active”.

Broadly, the IC50 is the midpoint of a concentration-inhibition curve.
